In PubChem BioAssay AID623942 (The Scripps Research Institute Molecular Screening Center, 2012):
Calls of active or inactive are those of the source.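 The calls were made as follows: active = IC50 at or below 50 µM; inactive = IC50 above 50 µM.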

Target: RecBCD enzyme subunit RecC (Escherichia coli (strain K12)) + RecBCD enzyme subunit RecB (Escherichia coli (strain K12)) (UniProt P07648+P08394)
Experiment: Chi-specific cleavage inhibition potency, RecBCD – biochemical, radioactive gel readout, counter-screen for AddAB inhibitor project, dose response (AID 623942)
Conditions: purified RecBCD, Chi cutting/unwinding
Summary of the method: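 Material: purified Escherichia coli RecBCD helicase-nuclease complex / Input: 0.15 nM RecBCD / Compound dosing: serial dilutions, top 500 µM nominal / Technique: gel autoradiography / Timing: 1 min at 37 °C / Control set: DMSO-only reaction as uninhibited reference / Read-out basis: IC50 from Chi-cut band reduction vs DMSO / Reagent: 0.1 nM labeled Chi+F DNA plus 5 mM ATP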

Sequence of RecBCD enzyme subunit RecC (Escherichia coli (strain K12)) + RecBCD enzyme subunit RecB (Escherichia coli (strain K12)) (P07648 whole entry, looked up): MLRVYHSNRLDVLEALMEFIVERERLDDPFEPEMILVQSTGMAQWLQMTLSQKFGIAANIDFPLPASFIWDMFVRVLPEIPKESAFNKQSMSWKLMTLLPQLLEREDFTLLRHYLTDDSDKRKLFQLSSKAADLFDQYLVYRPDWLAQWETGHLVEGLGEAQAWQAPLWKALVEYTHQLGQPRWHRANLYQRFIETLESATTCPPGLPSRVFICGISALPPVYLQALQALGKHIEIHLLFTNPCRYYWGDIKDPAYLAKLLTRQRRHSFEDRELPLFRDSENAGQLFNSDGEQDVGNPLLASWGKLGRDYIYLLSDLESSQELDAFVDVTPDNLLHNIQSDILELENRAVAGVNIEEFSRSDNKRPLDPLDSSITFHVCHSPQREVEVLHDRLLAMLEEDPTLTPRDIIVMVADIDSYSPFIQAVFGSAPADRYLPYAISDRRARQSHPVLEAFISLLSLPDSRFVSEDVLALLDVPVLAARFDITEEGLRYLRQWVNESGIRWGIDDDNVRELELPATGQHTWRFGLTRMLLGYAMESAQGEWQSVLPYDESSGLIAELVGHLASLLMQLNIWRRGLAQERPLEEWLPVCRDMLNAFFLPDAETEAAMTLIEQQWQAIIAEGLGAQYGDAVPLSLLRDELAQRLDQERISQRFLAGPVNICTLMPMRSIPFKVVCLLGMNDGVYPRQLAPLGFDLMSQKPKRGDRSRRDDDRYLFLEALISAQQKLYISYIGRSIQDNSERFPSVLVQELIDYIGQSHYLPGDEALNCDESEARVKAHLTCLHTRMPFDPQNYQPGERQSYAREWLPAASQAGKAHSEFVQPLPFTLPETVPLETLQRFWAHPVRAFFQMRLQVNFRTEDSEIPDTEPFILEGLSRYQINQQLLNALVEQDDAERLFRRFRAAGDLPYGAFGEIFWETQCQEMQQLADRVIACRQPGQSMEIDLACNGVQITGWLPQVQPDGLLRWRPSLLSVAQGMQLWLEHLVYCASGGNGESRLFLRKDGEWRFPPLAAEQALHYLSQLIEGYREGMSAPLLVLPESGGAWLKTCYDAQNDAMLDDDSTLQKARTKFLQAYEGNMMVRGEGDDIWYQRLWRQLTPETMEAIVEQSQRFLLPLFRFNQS
Sequence of RecBCD enzyme subunit RecC (Escherichia coli (strain K12)) + RecBCD enzyme subunit RecB (Escherichia coli (strain K12)) (P08394 whole entry, looked up): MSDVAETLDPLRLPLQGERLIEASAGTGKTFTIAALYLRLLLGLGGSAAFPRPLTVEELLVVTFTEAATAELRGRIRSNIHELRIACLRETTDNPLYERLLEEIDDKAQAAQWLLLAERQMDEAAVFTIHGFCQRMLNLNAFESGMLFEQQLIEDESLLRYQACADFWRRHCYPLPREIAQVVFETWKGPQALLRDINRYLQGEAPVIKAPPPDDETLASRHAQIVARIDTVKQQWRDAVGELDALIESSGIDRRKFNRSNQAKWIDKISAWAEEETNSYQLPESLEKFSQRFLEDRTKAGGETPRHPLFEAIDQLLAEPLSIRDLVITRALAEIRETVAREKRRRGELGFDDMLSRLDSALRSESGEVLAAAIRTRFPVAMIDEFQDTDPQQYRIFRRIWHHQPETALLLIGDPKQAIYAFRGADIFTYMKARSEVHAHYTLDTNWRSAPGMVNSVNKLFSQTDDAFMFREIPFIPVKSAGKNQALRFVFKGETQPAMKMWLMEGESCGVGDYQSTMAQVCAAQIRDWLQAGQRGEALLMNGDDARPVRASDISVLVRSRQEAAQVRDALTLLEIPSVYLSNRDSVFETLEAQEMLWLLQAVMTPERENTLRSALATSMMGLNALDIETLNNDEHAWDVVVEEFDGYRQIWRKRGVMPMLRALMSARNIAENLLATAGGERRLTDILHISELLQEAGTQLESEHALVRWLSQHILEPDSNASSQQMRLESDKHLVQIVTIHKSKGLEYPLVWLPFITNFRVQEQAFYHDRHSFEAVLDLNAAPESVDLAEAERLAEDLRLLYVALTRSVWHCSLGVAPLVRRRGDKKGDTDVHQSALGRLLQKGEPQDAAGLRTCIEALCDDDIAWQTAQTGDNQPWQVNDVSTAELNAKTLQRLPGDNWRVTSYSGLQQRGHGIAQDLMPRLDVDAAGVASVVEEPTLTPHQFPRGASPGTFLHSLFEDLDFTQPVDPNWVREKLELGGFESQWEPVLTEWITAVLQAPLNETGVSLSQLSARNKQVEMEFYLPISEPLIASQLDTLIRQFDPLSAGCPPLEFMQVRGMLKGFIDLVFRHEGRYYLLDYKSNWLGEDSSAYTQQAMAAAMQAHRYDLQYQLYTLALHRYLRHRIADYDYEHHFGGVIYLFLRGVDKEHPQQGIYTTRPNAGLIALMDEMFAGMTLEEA

Row | Compound | IC50
1 | CCn1cc(C(=O)O)c(=O)c2cnc(N3CCN(C(=S)Nc4cccc(C(F)(F)F)c4)CC3)nc21 | 0.6 µM
2 | O=C(Nc1cccc(NC(=O)c2ccccc2Cl)c1)c1ccc([N+](=O)[O-])o1 | 20 µM
3 | O=C(Nc1ncccn1)c1ccc([N+](=O)[O-])o1 | 49 µM
4 | NC(=O)c1ccsc1NC(=O)COC(=O)c1ccc([N+](=O)[O-])o1 | inactive
5 | O=C(Nc1ccc(N2CCOCC2)cc1)c1ccc([N+](=O)[O-])o1 | inactive
6 | Cc1ccc2nc(/C(C#N)=C\c3ccc([N+](=O)[O-])o3)[nH]c2c1 | 38 µM
7 | C=CCn1c(Sc2ncc([N+](=O)[O-])s2)n[nH]c1=O | > 500 µM (inactive)
8 | O=C(OCC(=O)c1cccs1)c1ccc([N+](=O)[O-])o1 | > 500 µM (inactive)
9 | Cc1cccnc1NC(=O)c1ccc([N+](=O)[O-])o1 | > 500 µM (inactive)
10 | CC(=O)Nc1ccc2nc(NC(=O)c3ccc([N+](=O)[O-])o3)sc2c1 | > 500 µM (inactive)

Results, then the compound that gave them:

Row | IC50 | Compound
11 | 20 µM | N#Cc1c(NC(=O)c2ccc([N+](=O)[O-])o2)sc2c1CCC2
12 | 0.6 µM | CCn1cc(C(=O)O)c(=O)c2cc(F)c(N3CCN(C(=S)Nc4cccc(C(F)(F)F)c4)CC3)cc21
13 | > 500 µM (inactive) | O=C(NCc1cccnc1)c1ccc([N+](=O)[O-])o1
14 | 20 µM | CCn1cc(C(=O)O)c(=O)c2cc(F)c(N3CCN(C(=S)Nc4ccccc4C(F)(F)F)CC3)cc21
15 | 10 µM | CCn1cc(C(=O)O)c(=O)c2cnc(N3CCN(C(=S)Nc4ccccc4C(F)(F)F)CC3)nc21
